Experiments:
[1] = molecular target: T1, Activin receptor type-1B (Homo sapiens) (UniProt P36896); assay: Competitive binding affinity to ACVR1B (unknown origin) at 10 uM in presence of ATP relative to control
T1 sequence (whole entry): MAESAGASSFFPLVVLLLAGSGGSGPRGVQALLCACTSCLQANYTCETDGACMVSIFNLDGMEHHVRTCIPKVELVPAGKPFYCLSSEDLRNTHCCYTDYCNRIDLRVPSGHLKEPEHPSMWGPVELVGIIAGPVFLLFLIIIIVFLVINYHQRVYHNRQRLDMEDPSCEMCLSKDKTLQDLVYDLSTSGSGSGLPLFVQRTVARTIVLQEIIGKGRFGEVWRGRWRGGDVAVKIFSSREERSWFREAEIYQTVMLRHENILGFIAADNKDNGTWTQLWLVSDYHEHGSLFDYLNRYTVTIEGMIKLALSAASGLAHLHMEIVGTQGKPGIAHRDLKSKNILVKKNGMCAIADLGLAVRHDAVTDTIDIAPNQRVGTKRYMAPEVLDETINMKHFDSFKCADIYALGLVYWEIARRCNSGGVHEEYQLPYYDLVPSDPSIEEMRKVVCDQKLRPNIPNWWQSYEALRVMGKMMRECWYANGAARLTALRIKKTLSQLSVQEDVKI

[2] = molecular target: Serine/threonine-protein kinase pim-3 (Homo sapiens) (UniProt Q86V86); assay: Competitive binding affinity to PIM3 (unknown origin) at 10 uM in presence of ATP relative to control
[3] = molecular target: Dual specificity testis-specific protein kinase 1 (Homo sapiens) (UniProt Q15569); assay: Competitive binding affinity to TESK1 (unknown origin) at 10 uM in presence of ATP relative to control
Sequence of Dual specificity testis-specific protein kinase 1 (Homo sapiens) (Q15569 whole entry, looked up): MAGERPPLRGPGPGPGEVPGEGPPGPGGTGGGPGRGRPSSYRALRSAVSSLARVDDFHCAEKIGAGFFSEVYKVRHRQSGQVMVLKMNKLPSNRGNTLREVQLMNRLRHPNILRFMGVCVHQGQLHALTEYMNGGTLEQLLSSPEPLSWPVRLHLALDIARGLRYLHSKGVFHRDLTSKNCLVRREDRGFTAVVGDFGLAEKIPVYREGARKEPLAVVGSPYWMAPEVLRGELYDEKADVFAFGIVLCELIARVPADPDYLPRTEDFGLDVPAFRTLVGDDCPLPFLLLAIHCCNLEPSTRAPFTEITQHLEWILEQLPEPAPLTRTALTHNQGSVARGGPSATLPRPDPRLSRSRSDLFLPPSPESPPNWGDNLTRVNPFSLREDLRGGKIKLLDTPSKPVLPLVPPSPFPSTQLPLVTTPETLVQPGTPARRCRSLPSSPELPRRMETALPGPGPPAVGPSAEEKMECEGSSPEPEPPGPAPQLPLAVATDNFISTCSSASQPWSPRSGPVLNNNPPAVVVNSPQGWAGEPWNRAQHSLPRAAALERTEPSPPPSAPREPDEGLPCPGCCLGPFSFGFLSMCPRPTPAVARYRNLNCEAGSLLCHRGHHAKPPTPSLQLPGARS

[4] = molecular target: Hepatocyte growth factor receptor (Homo sapiens) (UniProt P08581); assay: Competitive binding affinity to MET (unknown origin) at 10 uM in presence of ATP relative to control
Sequence of Hepatocyte growth factor receptor (Homo sapiens) (P08581 whole entry): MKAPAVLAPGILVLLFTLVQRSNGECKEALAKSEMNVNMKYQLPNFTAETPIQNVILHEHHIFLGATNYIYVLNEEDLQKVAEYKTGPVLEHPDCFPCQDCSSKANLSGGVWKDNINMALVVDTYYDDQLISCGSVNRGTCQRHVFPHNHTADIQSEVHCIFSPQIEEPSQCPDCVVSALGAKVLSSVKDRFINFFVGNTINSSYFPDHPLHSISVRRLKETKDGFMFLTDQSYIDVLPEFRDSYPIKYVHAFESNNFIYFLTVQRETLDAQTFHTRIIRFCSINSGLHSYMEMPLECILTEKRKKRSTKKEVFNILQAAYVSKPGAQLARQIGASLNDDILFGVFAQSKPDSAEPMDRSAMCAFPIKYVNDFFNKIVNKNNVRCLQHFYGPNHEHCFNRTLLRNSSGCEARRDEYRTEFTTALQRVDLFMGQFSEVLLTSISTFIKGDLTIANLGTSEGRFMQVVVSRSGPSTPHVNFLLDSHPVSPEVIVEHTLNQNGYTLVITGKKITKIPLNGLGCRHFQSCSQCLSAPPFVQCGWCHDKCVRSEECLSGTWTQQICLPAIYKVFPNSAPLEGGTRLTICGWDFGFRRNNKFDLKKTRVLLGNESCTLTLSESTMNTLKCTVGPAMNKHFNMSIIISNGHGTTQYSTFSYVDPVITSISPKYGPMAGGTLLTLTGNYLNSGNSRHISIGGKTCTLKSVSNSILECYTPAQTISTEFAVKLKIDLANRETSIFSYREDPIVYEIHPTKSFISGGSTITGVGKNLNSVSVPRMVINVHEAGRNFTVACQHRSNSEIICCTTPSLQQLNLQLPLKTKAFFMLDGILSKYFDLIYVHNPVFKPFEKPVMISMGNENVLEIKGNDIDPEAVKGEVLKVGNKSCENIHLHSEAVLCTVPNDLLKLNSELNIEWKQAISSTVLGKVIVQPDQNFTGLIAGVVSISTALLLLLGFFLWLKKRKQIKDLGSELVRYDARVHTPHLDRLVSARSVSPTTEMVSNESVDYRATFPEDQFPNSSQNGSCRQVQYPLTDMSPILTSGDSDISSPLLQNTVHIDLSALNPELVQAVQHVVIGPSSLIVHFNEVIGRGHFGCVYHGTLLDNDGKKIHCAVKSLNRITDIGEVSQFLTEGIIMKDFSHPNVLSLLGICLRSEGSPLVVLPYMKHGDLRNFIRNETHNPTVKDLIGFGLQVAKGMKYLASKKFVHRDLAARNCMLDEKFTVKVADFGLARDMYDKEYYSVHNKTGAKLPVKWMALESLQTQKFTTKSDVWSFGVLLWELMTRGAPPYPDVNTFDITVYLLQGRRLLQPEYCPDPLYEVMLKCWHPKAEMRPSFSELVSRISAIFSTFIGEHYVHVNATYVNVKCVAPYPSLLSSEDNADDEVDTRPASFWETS

[5] = molecular target: Serine/threonine-protein kinase MARK1 (Homo sapiens) (UniProt Q9P0L2); assay: Competitive binding affinity to MARK1 (unknown origin) at 10 uM in presence of ATP relative to control
Sequence of Serine/threonine-protein kinase MARK1 (Homo sapiens) (Q9P0L2 whole entry, looked up): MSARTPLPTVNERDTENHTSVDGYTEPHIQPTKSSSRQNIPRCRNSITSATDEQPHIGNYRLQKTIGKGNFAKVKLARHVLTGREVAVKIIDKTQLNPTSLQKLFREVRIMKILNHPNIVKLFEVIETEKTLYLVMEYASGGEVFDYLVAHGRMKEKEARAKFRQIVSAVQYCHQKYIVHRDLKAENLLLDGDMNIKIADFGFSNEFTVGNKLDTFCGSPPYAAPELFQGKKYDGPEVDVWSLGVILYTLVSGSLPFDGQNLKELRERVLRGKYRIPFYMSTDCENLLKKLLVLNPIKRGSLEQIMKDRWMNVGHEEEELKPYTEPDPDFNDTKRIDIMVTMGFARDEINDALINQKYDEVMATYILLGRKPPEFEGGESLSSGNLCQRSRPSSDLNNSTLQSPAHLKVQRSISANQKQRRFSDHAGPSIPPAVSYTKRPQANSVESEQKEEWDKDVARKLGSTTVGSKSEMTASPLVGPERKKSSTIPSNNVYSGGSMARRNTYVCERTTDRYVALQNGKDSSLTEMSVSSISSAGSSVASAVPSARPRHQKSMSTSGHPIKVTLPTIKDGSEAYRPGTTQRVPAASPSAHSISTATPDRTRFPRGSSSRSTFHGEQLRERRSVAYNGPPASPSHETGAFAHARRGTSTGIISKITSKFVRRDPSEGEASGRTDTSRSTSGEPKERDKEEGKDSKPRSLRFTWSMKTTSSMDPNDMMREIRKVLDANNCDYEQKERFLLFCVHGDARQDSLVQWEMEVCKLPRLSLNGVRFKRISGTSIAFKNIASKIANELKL
Method in brief: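 In vitro ATP-site competition binding assay, part of profiling against a diverse panel of 128 kinases. Each compound was tested at a single concentration of 10 µM. Kinome selectivity was summarized as S15 selectivity scores.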

[6] = molecular target: T2, Tyrosine-protein kinase JAK3 (Homo sapiens) (UniProt P52333); assay: Competitive binding affinity to JAK3 kinase domain 2 (unknown origin) at 10 uM in presence of ATP relative to control
T2 sequence (whole entry): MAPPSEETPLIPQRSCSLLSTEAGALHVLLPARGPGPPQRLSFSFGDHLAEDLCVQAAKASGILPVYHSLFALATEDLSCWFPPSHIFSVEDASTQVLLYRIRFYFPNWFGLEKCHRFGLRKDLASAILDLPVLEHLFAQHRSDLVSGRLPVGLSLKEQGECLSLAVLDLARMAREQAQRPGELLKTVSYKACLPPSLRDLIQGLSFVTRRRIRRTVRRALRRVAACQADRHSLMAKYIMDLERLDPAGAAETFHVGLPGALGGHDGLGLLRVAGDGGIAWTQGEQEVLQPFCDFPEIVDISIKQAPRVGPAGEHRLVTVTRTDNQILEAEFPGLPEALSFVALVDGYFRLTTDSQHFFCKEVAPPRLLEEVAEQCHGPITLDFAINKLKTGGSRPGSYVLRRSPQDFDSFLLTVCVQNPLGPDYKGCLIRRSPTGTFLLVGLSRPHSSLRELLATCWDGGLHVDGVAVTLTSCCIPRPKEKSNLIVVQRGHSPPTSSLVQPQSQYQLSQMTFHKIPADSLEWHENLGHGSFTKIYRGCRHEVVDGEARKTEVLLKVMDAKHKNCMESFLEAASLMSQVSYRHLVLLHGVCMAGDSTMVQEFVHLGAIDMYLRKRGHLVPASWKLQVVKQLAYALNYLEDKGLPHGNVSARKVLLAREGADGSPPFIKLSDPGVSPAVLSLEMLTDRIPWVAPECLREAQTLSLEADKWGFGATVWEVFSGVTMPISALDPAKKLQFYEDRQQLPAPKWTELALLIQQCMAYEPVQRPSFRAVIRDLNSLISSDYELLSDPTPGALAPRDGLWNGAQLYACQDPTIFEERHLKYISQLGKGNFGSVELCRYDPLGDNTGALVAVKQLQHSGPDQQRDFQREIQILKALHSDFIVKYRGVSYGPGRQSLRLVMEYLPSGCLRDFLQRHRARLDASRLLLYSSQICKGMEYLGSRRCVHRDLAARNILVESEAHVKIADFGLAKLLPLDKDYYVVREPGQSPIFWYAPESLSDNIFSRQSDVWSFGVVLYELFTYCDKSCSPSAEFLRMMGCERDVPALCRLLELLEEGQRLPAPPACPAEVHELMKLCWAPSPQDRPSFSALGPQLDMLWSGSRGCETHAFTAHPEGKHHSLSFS

[7] = molecular target: T3, Serine/threonine-protein kinase 17B (Homo sapiens) (UniProt O94768); assay: Competitive binding affinity to DRAK2 (unknown origin) at 10 uM in presence of ATP relative to control
T3 sequence (whole entry): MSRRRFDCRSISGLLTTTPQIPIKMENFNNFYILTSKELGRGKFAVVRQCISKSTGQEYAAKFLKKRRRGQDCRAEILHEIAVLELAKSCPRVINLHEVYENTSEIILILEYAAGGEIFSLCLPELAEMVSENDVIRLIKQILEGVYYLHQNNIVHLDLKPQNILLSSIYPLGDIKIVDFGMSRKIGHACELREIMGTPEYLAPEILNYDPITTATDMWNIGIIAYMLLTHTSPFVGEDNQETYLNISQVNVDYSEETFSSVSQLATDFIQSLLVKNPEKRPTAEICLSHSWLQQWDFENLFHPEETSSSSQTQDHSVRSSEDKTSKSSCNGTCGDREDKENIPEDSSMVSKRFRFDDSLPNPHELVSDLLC

Homo sapiens = species on record: Homo sapiens; assay: Competitive binding affinity to EGFR L747 to T751 deletion mutant, Sins mutant (unknown origin) at 10 uM in presence of ATP relative to control
[8] = molecular target: SRSF protein kinase 2 (Homo sapiens) (UniProt P78362); assay: Competitive binding affinity to SRPK2 (unknown origin) at 10 uM in presence of ATP relative to control
Sequence of SRSF protein kinase 2 (Homo sapiens) (P78362 whole entry, looked up): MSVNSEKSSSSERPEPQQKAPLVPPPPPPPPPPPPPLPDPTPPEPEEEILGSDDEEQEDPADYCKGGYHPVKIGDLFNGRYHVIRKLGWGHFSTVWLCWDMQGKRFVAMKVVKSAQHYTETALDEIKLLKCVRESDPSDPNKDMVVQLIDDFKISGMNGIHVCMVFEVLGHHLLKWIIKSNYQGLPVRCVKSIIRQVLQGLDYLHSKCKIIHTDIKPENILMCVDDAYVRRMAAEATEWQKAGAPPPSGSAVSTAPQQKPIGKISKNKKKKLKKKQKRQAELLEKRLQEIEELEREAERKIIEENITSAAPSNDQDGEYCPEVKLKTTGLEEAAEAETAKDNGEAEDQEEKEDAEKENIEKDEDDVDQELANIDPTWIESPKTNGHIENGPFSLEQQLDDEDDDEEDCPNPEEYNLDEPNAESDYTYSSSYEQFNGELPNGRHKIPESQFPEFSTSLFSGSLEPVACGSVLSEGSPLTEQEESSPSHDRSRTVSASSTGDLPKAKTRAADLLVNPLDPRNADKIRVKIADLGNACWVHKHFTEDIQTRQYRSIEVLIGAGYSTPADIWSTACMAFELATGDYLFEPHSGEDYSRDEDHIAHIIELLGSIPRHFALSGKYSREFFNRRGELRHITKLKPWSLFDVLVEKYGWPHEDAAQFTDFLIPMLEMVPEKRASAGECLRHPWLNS

Row | inhibition [1] [%] | inhibition [2] [%] | inhibition [3] [%] | inhibition [4] [%] | inhibition [5] [%] | inhibition [6] [%] | inhibition [7] [%] | inhibition (Homo sapiens) [%] | inhibition [8] [%] | Structure (SMILES)
1 | < 50 | 96 | 82 | 96 | < 50 | < 50 | 91 | < 50 | < 50 | O[C@H]1CC[C@H](Nc2nccc(-n3ncc4ccccc43)n2)CC1
2 | < 50 | < 50 | 82 | 93 | < 50 | < 50 | < 50 | < 50 | < 50 | O[C@H]1CC[C@H](Nc2nccc(-n3ccc4ccccc43)n2)CC1
3 | < 50 |  | 98 | 98 | 66 |  |  | < 50 |  | O[C@H]1CC[C@H](Nc2nccc(-c3n[nH]c4ccccc34)n2)CC1
4 | < 50 | 88 | < 50 | 97 | < 50 | < 50 | 86 | < 50 | < 50 | O[C@H]1CC[C@H](Nc2nccc(-n3nnc4ccccc43)n2)CC1
